Data as given in ChEMBL document CHEMBL3853307, “Anti-inflammatory Effect of Methyl Gallate on Experimental Arthritis: Inhibition of Neutrophil Recruitment, Production of Inflammatory Mediators, and Activation of Macrophages” (J Nat Prod, 2016).
The source made the active and inactive calls.

Columns and labels:
Neutrophil = assay: Antiinflammatory activity in C57BL/6 mouse neutrophils assessed as inhibition of CXCL1/KC-induced neutrophil chemotaxis at 50 nM preincubated for 1 hr followed by CXCL1/KC-induction measured after 1 hr by Wright-Giemsa staining-based light microscopic method; assay type: functional, cell-based
How it was run: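 Bone marrow neutrophils from C57BL/6 femurs, purified on a 65%/72% Percoll gradient (~85−90% purity). 10^5 cells preincubated 1 h with compound or medium, then placed in a 48-well Boyden chamber over CXCL-1/KC (250 nM) across a 5 μm polycarbonate filter, 60 min at 37 °C, 5% CO2. Filter Wright-Giemsa stained; migrated cells counted in 15 fields; quadruplicate wells.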

Mus musculus [1] = assay: Antiinflammatory activity in C57BL/6 mouse assessed as inhibition of zymosan-induced knee joint edema formation at 10 mg/kg, ip administered 1 hr prior to zymosan challenge measured at 6 hrs relative to control; assay type: functional; details: C57BL/6, Knee joint
How it was run: (§1)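 Male C57BL/6 mice, fasted overnight, dosed orally (vehicle saline/water, 200 μL) or i.p. 1 h before zymosan (500 μg in 25 μL saline, i.a., left knee). Knee swelling measured as change in transverse diameter from basal by digital caliper (mm). Synovial washes (PBS/EDTA) counted on a particle counter; differentials from May-Grünwald-Giemsa cytospins, cells ×10^5/cavity. Sampled at 6 and/or 24 h; seven mice/group.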

Mus musculus [2] = assay: Antiinflammatory activity in C57BL/6 mouse assessed as inhibition of zymosan-induced total leukocyte accumulation in articular cavity at 10 mg/kg, ip administered 1 hr prior to zymosan challenge measured at 6 to 24 hrs; assay type: functional, organism-based; how it was run: as §1
J774.A1 [3] = assay: Antiinflammatory activity in mouse J774A.1 cells assessed as inhibition of zymosan and IFNgamma-induced COX2 expression at 1 uM preincubated for 1 hr followed by zymosan and IFNgamma addition measured after 24 hrs by Western blot analysis; assay type: functional, cell-based
How it was run: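 J774A.1 cells in six-well plates pretreated 1 h (0.1−10 μM) before zymosan (10 μg per 10^5 cells) and/or IFN-γ (25 U/mL) for 24 h. Lysates (Tris/NaCl/MgCl2/0.5% NP40 with protease inhibitors); 30 μg protein run on 7.5% SDS-PAGE, transferred to PVDF, probed for COX-2, iNOS and α-tubulin.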

Mus musculus [4] = assay: Antiinflammatory activity in C57BL/6 mouse assessed as inhibition of zymosan-induced IL6 production in cell-free supernatant of knee joint synovial washes at 10 mg/kg, ip administered 1 hr prior to zymosan challenge measured at 6 to 24 hrs by sandwich ELISA method; assay type: functional, organism-based
How it was run: (§2)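 Male C57BL/6 mice (18−22 g), fasted overnight, dosed orally (in filtered water, 200 μL) or i.p. 1 h before i.a. zymosan (500 μg in 25 μL saline) into left knee; contralateral knee got vehicle. Synovial cavity washed twice with 150 μL PBS/10 mM EDTA at 6 and 24 h; washes spun 400g 10 min, 4 °C. Cytokines measured by sandwich ELISA, LTB4/PGE2 by EIA (pg/mL); six mice/group, two experiments.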

Mus musculus [5] = assay: Antiinflammatory activity in C57BL/6 mouse assessed as inhibition of zymosan-induced LTB4 production in cell-free supernatant of knee joint synovial washes at 10 mg/kg, ip administered 1 hr prior to zymosan challenge measured at 6 to 24 hrs by immunosorbent assay; assay type: functional, organism-based; how it was run: as §2
Mus musculus [6] = assay: Antiinflammatory activity in C57BL/6 mouse assessed as inhibition of zymosan-induced IL-1beta production in cell-free supernatant of knee joint synovial washes at 10 mg/kg, ip administered 1 hr prior to zymosan challenge measured at 6 to 24 hrs by sandwich ELISA method; assay type: functional, organism-based; how it was run: as §2
Mus musculus [7] = assay: Antiinflammatory activity in C57BL/6 mouse assessed as inhibition of zymosan-induced synovial hyperplasia at 10 mg/kg, ip administered 1 hr prior to zymosan challenge measured at 6 to 24 hrs by hematoxylin and eosin staining-based optical microscopy; assay type: functional, organism-based
How it was run: (§3)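 Mice dosed orally or i.p. 1 h before i.a. zymosan (500 μg/cavity) or saline. Whole knees taken at 6 and 24 h from six mice, fixed in 10% formalin 48 h, decalcified in 10% EDTA/PBS 1−2 weeks, paraffin-embedded. 5 μm sections H&E-stained and examined by light microscopy. Parameter scores summed into an arthritis index; means ± SEM, two experiments.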

Mus musculus [8] = assay: Antiinflammatory activity in C57BL/6 mouse assessed as inhibition of zymosan-induced mononuclear cells migration in articular cavity at 10 mg/kg, ip administered 1 hr prior to zymosan challenge measured at 6 to 24 hrs; assay type: functional, organism-based; how it was run: as §1
Mus musculus [9] = assay: Antiinflammatory activity in C57BL/6 mouse assessed as inhibition of zymosan-induced PGE2 production in cell-free supernatant of knee joint synovial washes at 10 mg/kg, ip administered 1 hr prior to zymosan challenge measured at 6 to 24 hrs by immunosorbent assay; assay type: functional, organism-based; how it was run: as §2
Mus musculus [10] = assay: Antiinflammatory activity in C57BL/6 mouse assessed as inhibition of zymosan-induced bleeding in synovial tissue at 10 mg/kg, ip administered 1 hr prior to zymosan challenge measured at 6 to 24 hrs by hematoxylin and eosin staining-based optical microscopy; assay type: functional, organism-based; how it was run: as §3
Mus musculus [11] = assay: Antiinflammatory activity in C57BL/6 mouse assessed as inhibition of zymosan-induced CXCL1/KC production in cell-free supernatant of knee joint synovial washes at 10 mg/kg, ip administered 1 hr prior to zymosan challenge measured at 6 to 24 hrs by sandwich ELISA method; assay type: functional, organism-based; how it was run: as §2
J774.A1 [12] = assay: Antiinflammatory activity in mouse J774A.1 cells assessed as inhibition of zymosan and IFNgamma-induced nitric oxide production at 1 uM preincubated for 1 hr followed by zymosan and IFNgamma addition measured after 24 hrs by colorimetric Griess test; assay type: functional, cell-based
How it was run: (§4)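 J774A.1 macrophages (1 × 10^5/well, RPMI/10% FBS) adhered 24 h, preincubated 1 h with compound (0.1−10 μM) or dexamethasone (1 μM), then stimulated with zymosan (10 μg per 10^5 cells) and/or IFN-γ (25 U/mL) for 24 h. Supernatant IL-6 by sandwich ELISA; nitrite by Griess reaction at 540 nm. Quadruplicate wells, two experiments.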

J774.A1 [13] = assay: Antiinflammatory activity in mouse J774A.1 cells assessed as inhibition of zymosan and IFNgamma-induced IL6 production in cell-free supernatant at 1 uM preincubated for 1 hr followed by zymosan and IFNgamma addition measured after 24 hrs by sandwich ELISA; assay type: functional, cell-based; how it was run: as §4
Mus musculus [14] = assay: Antiinflammatory activity in C57BL/6 mouse assessed as inhibition of zymosan-induced arthritis score at 10 mg/kg, ip administered 1 hr prior to zymosan challenge measured at 6 to 24 hrs by hematoxylin and eosin staining-based optical microscopy; assay type: functional, organism-based; how it was run: as §3
Mus musculus [15] = assay: Antiinflammatory activity in C57BL/6 mouse assessed as inhibition of zymosan-induced neutrophil migration in articular cavity at 10 mg/kg, ip administered 1 hr prior to zymosan challenge measured at 6 to 24 hrs; assay type: functional, organism-based; how it was run: as §1
Mus musculus [16] = assay: Antiinflammatory activity in C57BL/6 mouse assessed as inhibition of zymosan-induced infiltration of inflammatory cells into synovial tissue at 10 mg/kg, ip administered 1 hr prior to zymosan challenge measured at 6 to 24 hrs by hematoxylin and eosin staining-based optical microscopy; assay type: functional, organism-based; how it was run: as §3
Mus musculus [17] = assay: Antiinflammatory activity in C57BL/6 mouse assessed as inhibition of zymosan-induced TNFalpha production in cell-free supernatant of knee joint synovial washes at 10 mg/kg, ip administered 1 hr prior to zymosan challenge measured at 6 to 24 hrs by sandwich ELISA method; assay type: functional, organism-based; how it was run: as §2
Mus musculus [18] = assay: Antiinflammatory activity in C57BL/6 mouse assessed as inhibition of zymosan-induced knee joint edema formation at 10 mg/kg, ip administered 1 hr prior to zymosan challenge measured at 24 hrs relative to control; assay type: functional; details: C57BL/6, Knee joint; how it was run: as §1

C[C@@H]1C[C@H]2[C@@H]3CCC4=CC(=O)C=C[C@]4(C)[C@@]3(F)[C@@H](O)C[C@]2(C)[C@@]1(O)C(=O)CO [DEXAMETHASONE]
48%: inhibition in vivo at 10 mg/kg (Mus musculus [18])
active: inhibition (Neutrophil) | inhibition (Mus musculus [2]) | inhibition (J774.A1 [3]) | inhibition (Mus musculus [4]) | inhibition (Mus musculus [5]) | inhibition (Mus musculus [6]) | inhibition (Mus musculus [7]) | inhibition (Mus musculus [8]) | inhibition (Mus musculus [9]) | inhibition (Mus musculus [10]) | inhibition (Mus musculus [11]) | inhibition (J774.A1 [12]) | inhibition (J774.A1 [13]) | inhibition (Mus musculus [14]) | inhibition (Mus musculus [15]) | inhibition (Mus musculus [16]) | inhibition (Mus musculus [17])
42%: inhibition in vivo at 10 mg/kg (Mus musculus [1])
